Measured values: ChEMBL document CHEMBL1156480, “Insensitivity to Abeta42-lowering nonsteroidal anti-inflammatory drugs and gamma-secretase inhibitors is common among aggressive presenilin-1 mutations” (J Biol Chem, 2007)

Key:
Assay type in all cases: cell-based
Parameters in all cases: scale not given: the % may be the effect or the level left
CHO [1] = test: Reduction of human PS1 delta exon9 mutant-induced amyloid beta-40 level in CHO cells overexpressing human APP751 at 100 nM after 24 hrs by liquid phase electrochemiluminescence assay relative to control
How it was run: (§1)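 APP751 CHO cells stably expressing PS1-ΔExon9, PS1-L166P or PS1-WT, cultured in parallel in serum-containing medium. Treated 24 h with increasing γ-secretase inhibitor concentrations or DMSO. Conditioned-media Abeta40/Abeta42 quantified by LPECL against synthetic peptide standards (16–2000 pg/ml). Duplicates normalized to DMSO. n = 3, one-way ANOVA with Dunnett's test versus PS1-WT.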

CHO [2] = test: Reduction of human PS1 delta exon9 mutant-induced amyloid beta-42 level in CHO cells overexpressing human APP751 at 25 nM after 24 hrs by liquid phase electrochemiluminescence assay relative to control; how it was run: as §1
[3] = molecular target: Presenilin-1 (Homo sapiens) (UniProt P49768); test: Reduction of human wild type PS1-induced amyloid beta-42 level in CHO cells overexpressing human APP751 at 25 nM after 24 hrs by liquid phase electrochemiluminescence assay relative to control
[4] = test system: Presenilin-1 (Homo sapiens), P49768 [L166P]; test: Reduction of human PS1 L166P mutant-induced amyloid beta-40 level in CHO cells overexpressing human APP751 at 25 nM after 24 hrs by liquid phase electrochemiluminescence assay relative to control; how it was run: as §1
CHO [5] = test: Reduction of human PS1 delta exon9 mutant-induced amyloid beta-40 level in CHO cells overexpressing human APP751 at 25 nM after 24 hrs by liquid phase electrochemiluminescence assay relative to control; how it was run: as §1
CHO [6] = test: Reduction of human PS1 delta exon9 mutant-induced amyloid beta-42 level in CHO cells overexpressing human APP751 at 100 nM after 24 hrs by liquid phase electrochemiluminescence assay relative to control; how it was run: as §1
[7] = molecular target: Presenilin-1 (Homo sapiens) (UniProt P49768); test: Reduction of human wild type PS1-induced amyloid beta-40 level in CHO cells overexpressing human APP751 at 50 nM after 24 hrs by liquid phase electrochemiluminescence assay relative to control
CHO [8] = test: Reduction of human PS1 delta exon9 mutant-induced amyloid beta-42 level in CHO cells overexpressing human APP751 at 50 nM after 24 hrs by liquid phase electrochemiluminescence assay relative to control
[9] = molecular target: Presenilin-1 (Homo sapiens) (UniProt P49768); test: Reduction of human wild type PS1-induced amyloid beta-42 level in CHO cells overexpressing human APP751 at 100 nM after 24 hrs by liquid phase electrochemiluminescence assay relative to control
[10] = test system: Presenilin-1 (Homo sapiens), P49768 [L166P]; test: Reduction of human PS1 L166P mutant-induced amyloid beta-42 level in CHO cells overexpressing human APP751 at 100 nM after 24 hrs by liquid phase electrochemiluminescence assay relative to control; how it was run: as §1
[11] = test system: Presenilin-1 (Homo sapiens), P49768 [L166P]; test: Reduction of human PS1 L166P mutant-induced amyloid beta-40 level in CHO cells overexpressing human APP751 at 50 nM after 24 hrs by liquid phase electrochemiluminescence assay relative to control; how it was run: as §1
[12] = test system: Presenilin-1 (Homo sapiens), P49768 [L166P]; test: Reduction of human PS1 L166P mutant-induced amyloid beta42 level in CHO cells overexpressing human APP751 at 50 nM after 24 hrs by liquid phase electrochemiluminescence assay relative to control; how it was run: as §1
[13] = molecular target: Presenilin-1 (Homo sapiens) (UniProt P49768); test: Reduction of human wild type PS1-induced amyloid beta-40 level in CHO cells overexpressing human APP751 at 100 nM after 24 hrs by liquid phase electrochemiluminescence assay relative to control
CHO [14] = test: Reduction of human PS1 delta exon9 mutant-induced amyloid beta40 level in CHO cells overexpressing human APP751 at 50 nM after 24 hrs by liquid phase electrochemiluminescence assay relative to control
[15] = molecular target: Presenilin-1 (Homo sapiens) (UniProt P49768); test: Reduction of human wild type PS1-induced amyloid beta-42 level in CHO cells overexpressing human APP751 at 50 nM after 24 hrs by liquid phase electrochemiluminescence assay relative to control
[16] = test system: Presenilin-1 (Homo sapiens), P49768 [L166P]; test: Reduction of human PS1 L166P mutant-induced amyloid beta42 level in CHO cells overexpressing human APP751 at 25 nM after 24 hrs by liquid phase electrochemiluminescence assay relative to control; how it was run: as §1
[17] = test system: Presenilin-1 (Homo sapiens), P49768 [L166P]; test: Reduction of human PS1 L166P mutant-induced amyloid beta-40 level in CHO cells overexpressing human APP751 at 100 nM after 24 hrs by liquid phase electrochemiluminescence assay relative to control; how it was run: as §1
[18] = molecular target: Presenilin-1 (Homo sapiens) (UniProt P49768); test: Reduction of human wild type PS1-induced amyloid beta-40 level in CHO cells overexpressing human APP751 at 25 nM after 24 hrs by liquid phase electrochemiluminescence assay relative to control
CHO [19] = test: Reduction of human PS1 delta exon9 mutant-induced amyloid beta-42 level in CHO cells overexpressing human APP751 at 60 uM after 24 hrs by liquid phase electrochemiluminescence assay relative to control
[20] = test system: Presenilin-1 (Homo sapiens), P49768 [P117L]; test: Reduction of human PS1 P117L mutant-induced amyloid beta42 level in CHO cells overexpressing human APP751 at 60 uM after 24 hrs by liquid phase electrochemiluminescence assay relative to control
[21] = test system: Presenilin-1 (Homo sapiens), P49768 [P117L]; test: Reduction of human PS1 P117L mutant-induced amyloid beta42 level in CHO cells overexpressing human APP751 at 30 uM after 24 hrs by liquid phase electrochemiluminescence assay relative to control
[22] = test system: Presenilin-1 (Homo sapiens), P49768 [M292D]; test: Reduction of human PS1 M292D mutant-induced amyloid beta-42 level in CHO cells overexpressing human APP751 at 30 uM after 24 hrs by liquid phase electrochemiluminescence assay relative to control
[23] = test system: Presenilin-1 (Homo sapiens), P49768 [S290C]; test: Reduction of human PS1 S290C mutant-induced amyloid beta-42 level in CHO cells overexpressing human APP751 at 60 uM after 24 hrs by liquid phase electrochemiluminescence assay relative to control
[24] = test system: Presenilin-1 (Homo sapiens), P49768 [M292D]; test: Reduction of human PS1 M292D mutant-induced amyloid beta42 level in CHO cells overexpressing human APP751 at 60 uM after 24 hrs by liquid phase electrochemiluminescence assay relative to control
CHO [25] = test: Reduction of human PS1 delta 291 to 319 deletion mutant-induced amyloid beta-42 level in CHO cells overexpressing human APP751 at 30 uM after 24 hrs by liquid phase electrochemiluminescence assay relative to control
[26] = test system: Presenilin-1 (Homo sapiens), P49768 [G384A]; test: Reduction of human PS1 G384A mutant-induced amyloid beta42 level in CHO cells overexpressing human APP751 at 60 uM after 24 hrs by liquid phase electrochemiluminescence assay relative to control
[27] = molecular target: Presenilin-1 (Homo sapiens) (UniProt P49768); test: Reduction of human wild type human PS1-induced amyloid beta-42 level in CHO cells overexpressing human APP751 at 60 uM after 24 hrs by liquid phase electrochemiluminescence assay relative to control
[28] = test system: Presenilin-1 (Homo sapiens), P49768 [S290C,M292D]; test: Reduction of human PS1 S290C/M292D mutant-induced amyloid beta-42 level in CHO cells overexpressing human APP751 at 30 uM after 24 hrs by liquid phase electrochemiluminescence assay relative to control
[29] = test system: Presenilin-1 (Homo sapiens), P49768 [S290C]; test: Reduction of human PS1 S290C mutant-induced amyloid beta-42 level in CHO cells overexpressing human APP751 at 30 uM after 24 hrs by liquid phase electrochemiluminescence assay relative to control
[30] = test system: Presenilin-1 (Homo sapiens), P49768 [L166P]; test: Reduction of human PS1 L166P mutant-induced amyloid beta42 level in CHO cells overexpressing human APP751 at 30 uM after 24 hrs by liquid phase electrochemiluminescence assay relative to control
[31] = test system: Presenilin-1 (Homo sapiens), P49768 [M292D,M146L]; test: Reduction of human PS1 M292D/M146L mutant-induced amyloid beta-42 level in CHO cells overexpressing human APP751 at 30 uM after 24 hrs by liquid phase electrochemiluminescence assay relative to control
[32] = molecular target: Presenilin-1 (Homo sapiens) (UniProt P49768); test: Reduction of wild type human PS1-induced amyloid beta42 level in CHO cells overexpressing human APP751 at 30 uM after 24 hrs by liquid phase electrochemiluminescence assay relative to control
[33] = test system: Presenilin-1 (Homo sapiens), P49768 [L166P]; test: Reduction of human PS1 L166P mutant-induced amyloid beta42 level in CHO cells overexpressing human APP751 at 60 uM after 24 hrs by liquid phase electrochemiluminescence assay relative to control
[34] = test system: Presenilin-1 (Homo sapiens), P49768 [G384A]; test: Reduction of human PS1 G384A mutant-induced amyloid beta42 level in CHO cells overexpressing human APP751 at 30 uM after 24 hrs by liquid phase electrochemiluminescence assay relative to control
[35] = test system: Presenilin-1 (Homo sapiens), P49768 [M292D,M146L]; test: Reduction of human PS1 M292D/M146L mutant-induced amyloid beta42 level in CHO cells overexpressing human APP751 at 60 uM after 24 hrs by liquid phase electrochemiluminescence assay relative to control
CHO [36] = test: Reduction of human PS1 delta 291 to 319 deletion mutant-induced amyloid beta-42 level in CHO cells overexpressing human APP751 at 60 uM after 24 hrs by liquid phase electrochemiluminescence assay relative to control
CHO [37] = test: Reduction of human PS1 delta exon9 mutant-induced amyloid beta-42 level in CHO cells overexpressing human APP751 at 30 uM after 24 hrs by liquid phase electrochemiluminescence assay relative to control

C[C@H](NC(=O)Cc1cc(F)cc(F)c1)C(=O)N[C@H](C(=O)OC(C)(C)C)c1ccccc1
Activity (CHO [1]): 60.8%
Activity (CHO [2]): 107%
Activity [3]: 44%
Activity [4]: 54.4%
Activity (CHO [5]): 101%
Activity (CHO [6]): 65.9%
Activity [7]: 14.6%
Activity (CHO [8]): 94.9%
Activity [9]: 8.13%
Activity [10]: 34.5%
Activity [11]: 30.3%
Activity [12]: 50.3%
Activity [13]: 5.82%
Activity (CHO [14]): 90.2%
Activity [15]: 18.8%
Activity [16]: 72.3%
Activity [17]: 14.9%
Activity [18]: 33.8%

CSc1ccc(/C=C2/C(C)=C(CC(=O)O)c3cc(F)ccc32)cc1
Activity (CHO [19]): 99.5%
Activity [20]: 88.5%
Activity [21]: 100%
Activity [22]: 89.5%
Activity [23]: 65.9%
Activity [24]: 73.9%
Activity (CHO [25]): 88.7%
Activity [26]: 90.3%
Activity [27]: 61.6%
Activity [28]: 82.4%
Activity [29]: 83.8%
Activity [30]: 99.5%
Activity [31]: 73.2%
Activity [32]: 78.2%
Activity [33]: 99.2%
Activity [34]: 95.1%
Activity [35]: 58.5%
Activity (CHO [36]): 82.7%
Activity (CHO [37]): 99.7%
